# Measured values from ChEMBL document CHEMBL4346667 (Eur J Med Chem, 2019).
# Key:
# Assay type in all cases: functional
# MCF7 [1] = test: Induction of apoptosis in human MCF7 cells assessed as viable cells at 1 uM after 6 hrs by Annexin V-FITC/propidium iodide staining-based flow cytometric analysis (reference value: 92.8%); conditions: MCF7, 6 h, read-out: Activity
# MCF7 [2] = test: Induction of apoptosis in human MCF7 cells assessed as early apoptotic cells at 5 uM after 6 hrs by Annexin V-FITC/propidium iodide staining-based flow cytometric analysis (reference value: 2%)
# Method in brief: (§1)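 Log-phase cells seeded in 6-well plates and treated after adhesion; incubated in cycles of 6 h on/6 h off up to 48 h. Collected after PBS washes and trypsin, resuspended in Ca2+-enriched binding buffer. Stained with annexin V (1 µg/mL) plus PI (0.5 µg/mL) 15 min in the dark at room temperature. 10,000 events, FL1 vs FL2. At least three repeats.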
# MCF7 [3] = test: Induction of apoptosis in human MCF7 cells assessed as late apoptotic cells at 5 uM after 6 hrs by Annexin V-FITC/propidium iodide staining-based flow cytometric analysis (reference value: 4.7%); method in brief: as §1
# MCF7 [4] = test: Induction of apoptosis in human MCF7 cells assessed as necrotic cells at 5 uM after 6 hrs by Annexin V-FITC/propidium iodide staining-based flow cytometric analysis (reference value: 0.5%)
# MCF7 [5] = test: Induction of apoptosis in human MCF7 cells assessed as viable cells at 10 uM after 6 hrs by Annexin V-FITC/propidium iodide staining-based flow cytometric analysis (reference value: 92.8%); conditions: MCF7, 6 h, read-out: Activity
# MCF7 [6] = test: Induction of apoptosis in human MCF7 cells assessed as late apoptotic cells at 10 uM after 6 hrs by Annexin V-FITC/propidium iodide staining-based flow cytometric analysis (reference value: 4.7%); method in brief: as §1
# MCF7 [7] = test: Induction of apoptosis in human MCF7 cells assessed as necrotic cells at 10 uM after 6 hrs by Annexin V-FITC/propidium iodide staining-based flow cytometric analysis (reference value: 0.5%)
# MCF7 [8] = test: Induction of apoptosis in human MCF7 cells assessed as viable cells at 25 uM after 6 hrs by Annexin V-FITC/propidium iodide staining-based flow cytometric analysis (reference value: 92.8%); conditions: MCF7, 6 h, read-out: Activity
# MCF7 [9] = test: Induction of apoptosis in human MCF7 cells assessed as late apoptotic cells at 25 uM after 6 hrs by Annexin V-FITC/propidium iodide staining-based flow cytometric analysis (reference value: 4.7%); method in brief: as §1
# MCF7 [10] = test: Induction of apoptosis in human MCF7 cells assessed as necrotic cells at 25 uM after 6 hrs by Annexin V-FITC/propidium iodide staining-based flow cytometric analysis (reference value: 0.5%)
# MCF7 [11] = test: Induction of apoptosis in human MCF7 cells assessed as viable cells at 50 uM after 6 hrs by Annexin V-FITC/propidium iodide staining-based flow cytometric analysis (reference value: 92.8%); conditions: MCF7, 6 h, read-out: Activity
# MCF7 [12] = test: Induction of apoptosis in human MCF7 cells assessed as early apoptotic cells at 50 uM after 6 hrs by Annexin V-FITC/propidium iodide staining-based flow cytometric analysis (reference value: 2%); method in brief: as §1
# MCF7 [13] = test: Induction of apoptosis in human MCF7 cells assessed as viable cells at 1 uM after 24 hrs by Annexin V-FITC/propidium iodide staining-based flow cytometric analysis (reference value: 92.1%); conditions: MCF7, 24 h, read-out: Activity
# MCF7 [14] = test: Induction of apoptosis in human MCF7 cells assessed as necrotic cells at 1 uM after 24 hrs by Annexin V-FITC/propidium iodide staining-based flow cytometric analysis (reference value: 0.2%)
# MCF7 [15] = test: Induction of apoptosis in human MCF7 cells assessed as viable cells at 5 uM after 24 hrs by Annexin V-FITC/propidium iodide staining-based flow cytometric analysis (reference value: 92.1%); conditions: MCF7, 24 h, read-out: Activity
# MCF7 [16] = test: Induction of apoptosis in human MCF7 cells assessed as early apoptotic cells at 5 uM after 24 hrs by Annexin V-FITC/propidium iodide staining-based flow cytometric analysis (reference value: 2.1%); method in brief: as §1
# MCF7 [17] = test: Induction of apoptosis in human MCF7 cells assessed as late apoptotic cells at 5 uM after 24 hrs by Annexin V-FITC/propidium iodide staining-based flow cytometric analysis (reference value: 5.6%); method in brief: as §1
# MCF7 [18] = test: Induction of apoptosis in human MCF7 cells assessed as necrotic cells at 5 uM after 24 hrs by Annexin V-FITC/propidium iodide staining-based flow cytometric analysis (reference value: 0.2%)
# MCF7 [19] = test: Induction of apoptosis in human MCF7 cells assessed as necrotic cells at 10 uM after 24 hrs by Annexin V-FITC/propidium iodide staining-based flow cytometric analysis (reference value: 0.2%)
# MCF7 [20] = test: Induction of apoptosis in human MCF7 cells assessed as viable cells at 25 uM after 24 hrs by Annexin V-FITC/propidium iodide staining-based flow cytometric analysis (reference value: 92.1%); conditions: MCF7, 24 h, read-out: Activity
# MCF7 [21] = test: Induction of apoptosis in human MCF7 cells assessed as early apoptotic cells at 25 uM after 24 hrs by Annexin V-FITC/propidium iodide staining-based flow cytometric analysis (reference value: 2.1%); method in brief: as §1
# MCF7 [22] = test: Induction of apoptosis in human MCF7 cells assessed as viable cells at 50 uM after 24 hrs by Annexin V-FITC/propidium iodide staining-based flow cytometric analysis (reference value: 92.1%); conditions: MCF7, 24 h, read-out: Activity
# MCF7 [23] = test: Induction of apoptosis in human MCF7 cells assessed as early apoptotic cells at 50 uM after 24 hrs by Annexin V-FITC/propidium iodide staining-based flow cytometric analysis (reference value: 2.1%); method in brief: as §1
# MCF7 [24] = test: Induction of apoptosis in human MCF7 cells assessed as viable cells at 1 uM after 48 hrs by Annexin V-FITC/propidium iodide staining-based flow cytometric analysis (reference value: 87.9%); conditions: MCF7, 48 h, read-out: Activity
# MCF7 [25] = test: Induction of apoptosis in human MCF7 cells assessed as early apoptotic cells at 1 uM after 48 hrs by Annexin V-FITC/propidium iodide staining-based flow cytometric analysis (reference value: 9.1%); method in brief: as §1
# MCF7 [26] = test: Induction of apoptosis in human MCF7 cells assessed as late apoptotic cells at 1 uM after 48 hrs by Annexin V-FITC/propidium iodide staining-based flow cytometric analysis (reference value: 2.8%); method in brief: as §1
# MCF7 [27] = test: Induction of apoptosis in human MCF7 cells assessed as necrotic cells at 1 uM after 24 hrs by Annexin V-FITC/propidium iodide staining-based flow cytometric analysis (reference value: 0.1%)
# MCF7 [28] = test: Induction of apoptosis in human MCF7 cells assessed as viable cells at 5 uM after 48 hrs by Annexin V-FITC/propidium iodide staining-based flow cytometric analysis (reference value: 87.9%); conditions: MCF7, 48 h, read-out: Activity
# MCF7 [29] = test: Induction of apoptosis in human MCF7 cells assessed as early apoptotic cells at 5 uM after 48 hrs by Annexin V-FITC/propidium iodide staining-based flow cytometric analysis (reference value: 9.1%); method in brief: as §1
# MCF7 [30] = test: Induction of apoptosis in human MCF7 cells assessed as necrotic cells at 25 uM after 24 hrs by Annexin V-FITC/propidium iodide staining-based flow cytometric analysis (reference value: 0.1%)
# MCF7 [31] = test: Induction of apoptosis in human MCF7 cells assessed as early apoptotic cells at 50 uM after 48 hrs by Annexin V-FITC/propidium iodide staining-based flow cytometric analysis (reference value: 9.1%); method in brief: as §1
structure (smiles),measurement,setting,value
COc1cc([C@@H]2c3cc4c(cc3[C@@H](O[C@@H]3O[C@@H]5CO[C@@H](C)O[C@H]5[C@H](O)[C@H]3O)[C@H]3COC(=O)[C@H]23)OCO4)cc(OC)c1O [ETOPOSIDE],viability at 1 µM,MCF7 [1],90.8%
same,Activity,MCF7 [2],2%
same,Activity,MCF7 [3],7.6%
same,Activity,MCF7 [4],0.6%
same,viability at 10 µM,MCF7 [5],87.7%
same,Activity,MCF7 [6],9.1%
same,Activity,MCF7 [7],1%
same,viability at 25 µM,MCF7 [8],90.6%
same,Activity,MCF7 [9],6.7%
same,Activity,MCF7 [10],0.8%
same,viability at 50 µM,MCF7 [11],91.6%
same,Activity,MCF7 [12],2.9%
same,viability at 1 µM,MCF7 [13],90.7%
same,Activity,MCF7 [14],0.2%
same,viability at 5 µM,MCF7 [15],84.2%
same,Activity,MCF7 [16],6.7%
same,Activity,MCF7 [17],8.4%
same,Activity,MCF7 [18],0.6%
same,Activity,MCF7 [19],0.8%
same,viability at 25 µM,MCF7 [20],81.1%
same,Activity,MCF7 [21],10.4%
same,viability at 50 µM,MCF7 [22],73.9%
same,Activity,MCF7 [23],12.4%
same,viability at 1 µM,MCF7 [24],79.1%
same,Activity,MCF7 [25],14.8%
same,Activity,MCF7 [26],6%
same,Activity,MCF7 [27],0.2%
same,viability at 5 µM,MCF7 [28],21.7%
same,Activity,MCF7 [29],62.1%
same,Activity,MCF7 [30],1.6%
same,Activity,MCF7 [31],57%
